The source of these data is ChEMBL document CHEMBL1275434, “In vitro evaluation of CBR-2092, a novel rifamycin-quinolone hybrid antibiotic: studies of the mode of action in Staphylococcus aureus” (Antimicrob Agents Chemother, 2008).

Assay [1] deals with Staphylococcus aureus. Briefly: Antimicrobial activity against Staphylococcus aureus CB1953 harboring rpoB H481Y, gyrA S84L, gyrA V598I, parC S80F, parC R570H mutant genes selected after CBR-2092 exposure for 7 days. The conditions noted are these: CB1953, 168 h. In kind it is functional.
Assay [2] deals with Staphylococcus aureus. The assay is described as follows: Antimicrobial activity against Staphylococcus aureus CB815 harboring rpoB H481Y, gyrA […] and parC S80F mutant genes. In kind it is functional.
Assay [3] concerns Staphylococcus aureus. The assay is described as follows: Antimicrobial activity against Staphylococcus aureus CB1947 harboring rpoB H481Y, gyrA S84L, E697 deficient gyrA, parC G167V mutant genes selected after CBR-2092 exposure for 20 days. The conditions noted are these: CB1947, 480 h.
Assay [4] concerns Staphylococcus aureus. Briefly: Antimicrobial activity against Staphylococcus aureus CB370 harboring rpoB H481Y mutant gene. In kind it is functional.
Assay [5] concerns Staphylococcus aureus. Briefly: Antimicrobial activity against Staphylococcus aureus CB814 harboring […] and parC S80F mutant genes. In kind it is functional.
The subject of assay [6] is Staphylococcus aureus. The assay is described as follows: Antimicrobial activity against Staphylococcus aureus CB1952 harboring rpoB S486L, gyrA […], gyrA E88Q, gyrA G532S, parC S80F, parC E84L mutant genes selected after CBR-2092 exposure for 21 days. The format is functional. The conditions noted are these: CB1952, 504 h.
The subject of assay [7] is Staphylococcus aureus. The assay is described as follows: Antimicrobial activity against Staphylococcus aureus CB1954 harboring rpoB H481Y, gyrA S84L, K809 deficient gyrA, parC S80F, parC A523D mutant genes selected after CBR-2092 exposure for 7 days. The format is functional. The conditions noted are these: CB1954, 168 h. Summed up:
(§1)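 CLSI broth microdilution MIC in cation-adjusted Mueller-Hinton (MHII) broth supplemented with 0.002% (vol/vol) polysorbate 80, included to limit compound loss to plastic surfaces.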

Assay [8] relates to Staphylococcus aureus. Briefly: Antimicrobial activity against Staphylococcus aureus CB1884. The format is functional.
Assay [9] concerns Staphylococcus aureus. Briefly: Antimicrobial activity against Staphylococcus aureus CB812 harboring rpo B H481Y and gyrA S84L mutant genes by broth microdilution method. The format is functional. Summed up: as §1
For assay [10], the system named is Staphylococcus aureus. Briefly: Antimicrobial activity against Staphylococcus aureus CB815 harboring rpoB H481Y, gyrA S84L and parC S80F mutant genes by broth microdilution method.
The subject of assay [11] is Staphylococcus aureus. Briefly: Antimicrobial activity against Staphylococcus aureus CB814 harboring fluoroquinolone-resistant gyrA S84L and parC S80F mutant genes by broth microdilution method. In kind it is functional. Summed up:
as §1
A general note: Broth dilution looks for growth in wells or tubes with falling amounts of substance.

In assay [12] the test system is Staphylococcus aureus. Briefly: Antimicrobial activity against Staphylococcus aureus CB811 harboring quinolone-resistant gyrA S84L mutant gene by broth microdilution method. The format is functional. Summed up:
as §1

In assay [13] the test system is Staphylococcus aureus. Briefly: Antimicrobial activity against Staphylococcus aureus CB809 harboring rpoB H481Y and parC S80F mutant genes by broth microdilution method.
Assay [14] concerns Staphylococcus aureus. Briefly: Antimicrobial activity against Staphylococcus aureus CB370 harboring rifampin-resistant rpoB H481Y mutant gene by broth microdilution method. In kind it is functional. The essentials: as §1
The test system of assay [15] is Staphylococcus aureus. Briefly: Antimicrobial activity against Staphylococcus aureus CB190 by broth microdilution method. The format is functional.
For assay [16], the system named is Staphylococcus aureus. The assay is described as follows: Antimicrobial activity against Staphylococcus aureus CB808 harboring quinolone-resistant parC S80F mutant gene by broth microdilution method. The format is functional. Summed up: as §1

Converted amounts (≈) assume the structure as drawn.

For `CCBr` [BROMOETHANE], the MIC against Staphylococcus aureus [1], against Staphylococcus aureus [2], against Staphylococcus aureus [3], in the assay with Staphylococcus aureus [4], against Staphylococcus aureus [5] and in the assay on Staphylococcus aureus [6] was 4 µg/mL (≈ 36.7 µM) in each case. In addition, the minimal inhibitory concentration (MIC) (usually the lowest concentration that inhibits growth of the organism) against Staphylococcus aureus [7] came to 4 µg/mL (≈ 36.7 µM); against Staphylococcus aureus [8], 2 µg/mL (≈ 18.4 µM).
As for `C[C@H]1COc2c(N3CCN(C)CC3)c(F)cc3c(=O)c(C(=O)O)cn1c23.C[C@H]1COc2c(N3CCN(C)CC3)c(F)cc3c(=O)c(C(=O)O)cn1c23.O` [LEVOFLOXACIN], the MIC against Staphylococcus aureus [9] was determined as 0.25 µg/mL; in the assay with Staphylococcus aureus [10] it was 8 µg/mL; against Staphylococcus aureus [11] it was 8 µg/mL; in the assay on Staphylococcus aureus [12], 0.25 µg/mL; against Staphylococcus aureus [13], 1 µg/mL; with Staphylococcus aureus [14] it was 0.25 µg/mL. Besides, the minimum inhibitory concentration (MIC) against Staphylococcus aureus [15] is 0.25 µg/mL; with Staphylococcus aureus [16] it was 1 µg/mL.
